# Screening results: PubChem, several laboratories
# An excerpt weighted towards active compounds, which were near 4% of everything screened.
# H9c2 protect: myocardial damage modulation in H9c2 cells; 360,000 tested, 0.63% active; protection from H2O2 cell death, % at 20 µM; H9c2 cardiomyocytes, H2O2 injury protection, ATPLite, 2 h;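 active = compounds giving at least 50% protection of heart cells from peroxide-induced death in the single-dose screen, raw or plate-pattern-corrected value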
# iPSC survival up: enhancers of human iPSC single-cell survival. 360,000 tested, 0.044% active. AID 602274. hiPSC single-cell survival, ATPlite luminescence; 100% = ROCK inhibitor wells, 0% = DMSO. survival enhancement, % at 20 µM; in the data active = survival enhancement above about 18%;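 also: cells exposed to compounds for 16 hours before the ATP read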
# Arrestin-AP2 inh: human beta-arrestin and AP2 interaction inhibition. FITC-arrestin peptide / GST-AP2 beads, flow cytometry; AP2 beta2 appendage carries R879A mutation. inhibition, % at 10 µM. 340,000 tested, 0.31% active;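 active = inhibition above a set limit, near 3 SD of compounds lacking own fluorescence, cut at about 54% in these data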
#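 Test system: GST-tagged AP2 beta2-adaptin appendage (R879A) on 4 µm glutathione beads; also added: fluorescein-tagged arrestin peptide at 50 nM final; timing: 12 min plus 1 h, RT; signal: flow cytometry, FL1 (488/535 nm); read-out: percent drop in bead-associated FITC signal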
# NR3A LBD binder: NR3A (human) ligand-binding domain modulation; NR3A LBD differential scanning fluorimetry, Tm shift; 0% = protein alone, 100% = glycine-bound protein; Tm shift relative to glycine control, % at 25 µM; 340,000 tested, 2.5% active; AID 1259313;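 active = melting temperature shift of at least 10% of the positive control shift, at one fixed dose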
# SENP1 inh: inhibitors of human SENP1 SUMO protease catalytic domain. Q9P0U3. recombinant SENP1 catalytic domain, CyPet-SUMO1-YPet FRET cleavage. inhibition, % at 10 µM. 360,000 tested, 0.21% active. AID 624204;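 active = inhibition at least 30% at 10 µM, raw YFP signal under a set limit, fluorescence ratio 0.5 to 1.5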
# Target sequence (Q9P0U3 419-644 limits assumed): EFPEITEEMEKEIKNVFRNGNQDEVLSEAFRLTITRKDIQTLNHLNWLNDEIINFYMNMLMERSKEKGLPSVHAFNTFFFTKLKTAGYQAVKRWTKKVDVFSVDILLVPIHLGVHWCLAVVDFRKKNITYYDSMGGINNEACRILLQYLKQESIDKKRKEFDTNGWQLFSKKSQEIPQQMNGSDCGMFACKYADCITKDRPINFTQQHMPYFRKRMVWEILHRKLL
#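 material = recombinant human SENP1 catalytic domain, His6-tagged | quantity = 20 pM enzyme | reagent = 25 nM SUMO1 FRET substrate | compound dosing = 10 µM single point, 0.5% DMSO | timing = 50 min enzyme reaction, room temperature, light-protected | detection = FRET, CFP and YFP emission | control set = no-enzyme low, enzyme-DMSO high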
# FAS TE block: inhibitors of human fatty acid synthase thioesterase domain; recombinant FAS-TE, OMFH fluorogenic substrate, fluorescence endpoint; 360,000 tested, 0.67% active; inhibition, % at 15 µM; AID 602261;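 active = compounds whose normalised, plate-corrected inhibition of enzyme fluorescence in the single-dose primary screen is 50% or more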
# FAS-TE inh conf: confirmation of human fatty acid synthase thioesterase inhibitors; inhibition, % at 15 µM; recombinant FAS-TE, OMFH fluorogenic substrate, fluorescence; shares compounds with FAS TE block; 2,300 tested, 45% active;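 active = compounds inhibiting the enzyme by at least 50% at 15 µM in any one of the replicates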
# A number is an active result; – = inactive; · = not tested or not shown.
SMILES,H9c2 protect,iPSC survival up,Arrestin-AP2 inh,NR3A LBD binder,SENP1 inh,FAS TE block,FAS-TE inh conf
COc1ccc(-c2csc(NC(=O)COc3ccc(N(C)S(=O)(=O)c4ccc(C)cc4)cc3)n2)cc1,–,–,–,–,–,53,–
Cc1ccc(S(=O)(=O)N2C[C@H]3[C@H]4C(=O)N(c5ccccc5)C(=O)[C@H]4CC(=O)[C@H]3[C@@H]2c2cccc3ccccc23)cc1,–,–,·,·,–,84,46
Cn1c(NC2CCCCC2)cc(=O)n(C)c1=O,–,–,–,–,–,–,·
Cc1ccc(C(=O)N2CCC3(CC2)Oc2ccc(F)cc2C(=O)C32CC(c3ccc(Cl)cc3)=NO2)s1 (centres undefined),–,–,–,–,–,87,–
Cn1c(=O)n(Cc2ccc(F)cc2)c(=O)c2c1nc1n2CCN1Cc1ccco1,–,–,–,–,–,–,·
COc1ccc(NC(=O)c2cccc3c(Br)cccc23)cc1,–,–,–,–,–,–,·
Cc1cc2oc(=O)cc(CN3CCCCCCC3)c2cc1Cl,–,–,·,·,–,–,·
COc1cc(C(=O)N2C[C@@H]3CCC[C@H]2C3)ccc1OC1CCN(C(C)=O)CC1,–,–,–,–,–,–,·
CC(C)CC1NC(=O)c2cc3ccccc3cc2-n2c1nc1cc(Cl)ccc1c2=O (centres undefined),–,–,·,·,–,82,–
Cc1noc(-c2ccccc2)c1NC(=O)Nc1ccc2nc([C@H]3C[C@H](O)[C@@H](CO)O3)[nH]c2c1,–,–,·,·,–,–,·
O=C(COC(=O)C1CCCCC1)Nc1cc([N+](=O)[O-])ccc1F,–,–,–,–,–,63,69
CCOC(=O)c1cnc2ccc(OCC)cc2c1NCc1cccnc1,–,–,–,–,–,–,·
Cc1ccc(S(=O)(=O)N(C(=O)c2ccncc2)c2ccc3oc4c(c3c2)CCCC4)cc1[N+](=O)[O-],–,–,–,–,–,54,–
Cc1ccccc1NC(=O)c1cccc(N2C(=O)C3CCCCC3C2=O)c1 (centres undefined),–,–,–,–,–,–,·
COC(=O)C1=C(C(=O)OC)[C@@H]2N(C)c3ccc(OC)cc3[C@@]23C[C@@H](C(=O)OC)N(S(=O)(=O)c2ccc([N+](=O)[O-])cc2)C3=N1,–,–,–,–,–,66,–
Cc1cccn2c(=O)nc(SCC(=O)N3N=C(c4cccs4)CC3c3ccc(F)cc3)nc12 (centres undefined),–,–,–,–,–,54,–
CC(=O)c1cccc2c1OC(C)C(=O)N2Cc1ccc(Cl)cc1 (centres undefined),–,–,·,·,–,57,62
CCCOc1ccc(C(=O)NCCO)cc1,–,–,–,–,–,–,·
O=C1O[C@@H](c2ccccc2)C[C@@H](O)C(=O)CCCCc2ccccc21,·,–,·,·,–,–,·
COc1ccc(CC(N)c2csc(NC(=O)C(c3ccccc3)c3ccccc3)n2)cc1 (centres undefined),–,–,·,·,–,–,·
Cc1ccc2nc(NC(=O)CN3C(=O)NC4(CCCC4)C3=O)sc2c1,–,–,–,–,–,–,·
Cc1cccc(COC[C@H](CC(C)C)N2CCN(C(=O)c3ccc(C(C)(C)C)cc3)CCC2=O)c1,·,–,·,·,–,54,45
Cc1ccc(S(=O)(=O)N(C)C)cc1NC(=S)NC(C)CCCC(C)C (centres undefined),–,–,–,–,–,58,53
